Compounds with a hit are over-represented: about 3.5% of the library has one in this group of screens.
RGS4 inh = human RGS4 inhibition | B-score at 10 µM | AID 463165 | P49798 | HEK293 M3R/RGS4 inducible, Fluo-4 calcium flux; stronger effect = higher value; triggered by carbachol at its EC20 | hit rate 0.45% among 310,000;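 active = B-score, a plate-corrected calcium signal, over three deviations above library mean, with baseline fluorescence within five deviations of library mean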;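 note: RGS4 expression induced by doxycycline in cells with stable M3 receptor; B-score is computed from the integrated fluorescence ratio over baseline after carbachol; higher B-score means a larger calcium signal and so more RGS4 inhibition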
Target sequence (P49798 whole entry, looked up): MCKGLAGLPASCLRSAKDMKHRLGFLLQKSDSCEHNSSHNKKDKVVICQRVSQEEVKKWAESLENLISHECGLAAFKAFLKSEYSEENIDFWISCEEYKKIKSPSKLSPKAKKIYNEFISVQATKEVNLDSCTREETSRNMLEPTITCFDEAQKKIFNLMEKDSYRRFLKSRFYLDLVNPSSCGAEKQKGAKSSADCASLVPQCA
MrgX1 antag = human MrgX1 receptor antagonism, primary screen; MRGX1-HEK293 calcium flux, Fluo-4, BAM8-22 antagonism; stronger effect = lower value; Q96LB2; B-score at 10 µM; hit rate 1.3% among 310,000; AID 588676;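 active = calcium-response B-score plate-corrected more than 3 library SD below zero, starting fluorescence within 5 deviations, no agonist response on first addition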;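 note: peak minus trough fluorescence over baseline after final BAM8-22 challenge near maximal dose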
Target sequence (Q96LB2 whole entry, looked up): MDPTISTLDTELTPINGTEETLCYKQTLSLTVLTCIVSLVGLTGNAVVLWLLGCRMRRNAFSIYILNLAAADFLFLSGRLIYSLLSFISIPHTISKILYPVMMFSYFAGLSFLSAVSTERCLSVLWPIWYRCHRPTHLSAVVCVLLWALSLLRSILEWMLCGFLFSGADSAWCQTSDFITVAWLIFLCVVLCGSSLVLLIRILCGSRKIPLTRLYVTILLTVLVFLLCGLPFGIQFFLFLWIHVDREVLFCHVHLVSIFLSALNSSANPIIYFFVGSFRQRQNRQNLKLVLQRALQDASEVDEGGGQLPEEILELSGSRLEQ
RGS4 pot = potentiators or activators of RGS4; hit rate 0.92% among 310,000; B-score at 10 µM; HEK293 M3R/inducible RGS4, carbachol calcium flux Fluo4; stronger effect = lower value;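 active = B-score of the integrated calcium signal more than 4 SD below the library mean, with starting fluorescence not abnormally high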;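 note: negative B-score means reduced calcium response which marks RGS4 activation or potentiation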
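Test system: HEK293 cells with stable M3R and inducible RGS4; also added: carbachol at ECmax as muscarinic agonist stimulus; schedule: dye loading 30 min 37 °C, buffer rest 30 min RT; technique: kinetic calcium fluorescence imaging with Fluo4-AM dye, 2 µM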
MrgX1 PAM = allosterically activates human MrgX1 receptor signaling. MrgX1-HEK293, Fluo-4 calcium flux, FDSS; stronger effect = higher value. hit rate 0.63% among 310,000. B-score at 10 µM. AID 588675. Q96LB2;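 active = plate-corrected calcium response at least 3 library SD above typical, normal starting fluorescence, not activating the receptor alone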;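 note: compound read alongside a low EC10 to EC30 dose of BAM8-22 agonist; peak minus trough fluorescence over baseline measured at the second addition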
MrgX1 agonist = human MrgX1 receptor agonism, primary screen; MrgX1-HEK293 cells, Fluo-4 calcium fluorescence, agonist mode; stronger effect = higher value; hit rate 0.44% among 310,000; Q96LB2; B-score at 10 µM;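 active = calcium response B-score plate-corrected fluorescence ratio at least 3 library SD, with starting fluorescence B-score inside 5 SD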
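Material – MrgX1-expressing HEK293 cells · Input – 15,000 cells seeded per well · Dosing – compound as first of three additions · Times – overnight seeding, then 1 h dark dye loading · Measured by – kinetic Fluo-4 NW fluorescence of intracellular calcium · Read-out – B-scored fluorescence response ratio · Benchmarks – positive and negative control wells on each plate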
MrgX1 ant reconf = confirmation of human MrgX1 receptor antagonists; hit rate 19% among 2,300; remaining BAM8-22 calcium response % of control (stronger effect = lower value), % at 10 µM; MrgX1-HEK293, BAM8-22 calcium flux, Fluo-4; stronger effect = lower value; shares compounds with MrgX1 antag;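 active = remaining agonist calcium response no higher than 100% minus 3 SD of agonist-only control wells, with starting fluorescence near control levels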;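 note: agonist BAM8-22 given at a near maximal EC90 to ECmax level; peak minus minimum fluorescence divided by baseline after agonist addition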
HEK293 Ca flux = MrgX1 antagonist counter-screen hit in parental HEK293 cells. shares compounds with MrgX1 antag. Fluo-4 calcium fluorescence, FDSS. fluorescence ratio F(max-min)/F0 at 10 µM. hit rate 2% among 4,000;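 active = duplicate-averaged calcium fluorescence ratio at least three times the standard deviation of buffer wells, a nonspecific response in parental cells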
HEK293 Ca counter = activity in parental HEK293 cells without MrgX1; shares compounds with MrgX1 antag; parental HEK293 calcium flux, Fluo-4 fluorescence ratio; stronger effect = higher value; fluorescence ratio F(max-min)/F0 at 10 µM; hit rate 0.4% among 4,000; AID 624114;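 active = calcium fluorescence ratio, averaged over duplicates, at least 3 SD of the buffer-well ratio, meaning a nonspecific response in receptor-free cells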;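 note: untransfected parental HEK293 lacking MrgX1 used as counterscreen for MrgX1 allosteric activators; fluorescence change taken during the second addition on a kinetic imager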
HEK293 Ca cntr2 = activity in parental HEK293 cells lacking MrgX1 receptor; shares compounds with MrgX1 antag; Fluo-4 calcium fluorescence (FDSS); stronger effect = higher value; fluorescence ratio F(max-min)/F0 at 10 µM; hit rate 8.7% among 4,000; AID 624115;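 active = calcium fluorescence ratio at least three times the spread of buffer wells, meaning a non-specific response in parental cells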
A number is an active result; . = inactive; / = not tested or not shown.

SMILES | RGS4 inh | MrgX1 antag | RGS4 pot | MrgX1 PAM | MrgX1 agonist | MrgX1 ant reconf | HEK293 Ca flux | HEK293 Ca counter | HEK293 Ca cntr2
O=C(c1nc2ccc(Cl)cn2c1CN1CCC(O)CC1)N1CCc2ccccc2C1 | . | -5.55 | . | . | . | . | . | . | .
O=C(OC1CCOC1=O)c1cc(-c2cccs2)nc2ccccc12 (stereo not drawn) | . | . | . | . | . | / | / | / | /
Cc1cc(C(F)(F)F)n2nc(-c3cnn(C)c3C(F)(F)F)c(Br)c2n1 | . | . | . | . | . | / | / | / | /
Cc1ccc(S(=O)(=O)/N=c2\scc(C)n2C)cc1 | . | -5.5 | . | . | . | . | . | . | .
O=[N+]([O-])c1ccc(-n2nncc2-c2ccccc2)cc1 | . | . | . | . | . | / | / | / | /
Cc1cccc2sc(NC(=O)c3ccc(Cl)s3)nc12 | . | -7.13 | . | . | . | . | . | . | .
O=C(Cn1cc2c(n1)CCCC2)N1CCc2ccccc21 | . | -7.09 | . | . | . | . | . | . | .
O=S(=O)(/N=C(/c1ccc(F)cc1)N1CCCCC1)c1ccc(Cl)cc1 | . | . | . | . | . | / | / | / | /
Cn1c(=O)oc2cc(S(=O)(=O)NCCC(=O)N3CCc4ccccc43)ccc21 | . | -5.11 | . | . | . | . | . | . | .
Cc1nc2c(Br)c(C)nn2c2c1CCC2 | . | . | . | . | . | / | / | / | /
Cc1cc(C)cc(-c2nnc(SCC(=O)N3CCN(C(=O)c4ccco4)CC3)o2)c1 | . | -6.3 | . | . | . | . | . | . | .
CC1CN(C(=O)c2cccc(Oc3ccccc3)c2)CC(C)O1 (stereo not drawn) | . | -4.67 | . | . | . | . | . | . | .
CN1CCCN(C(=O)c2cccc3ccccc23)CC1 | . | . | . | . | . | / | / | / | /
NC(CC(=O)O)c1cccc(OCc2ccccc2)c1 (stereo not drawn) | / | -5.4 | / | . | . | 75% | . | . | .
O=C(Nc1ccc(Br)cc1)c1ccc(F)c(S(=O)(=O)NCc2cccs2)c1 | . | -5.3 | . | . | . | . | . | . | 47
CC/C(=N\Nc1ccc([N+](=O)[O-])cc1)c1ccccc1 | . | . | . | . | . | / | / | / | /
COC(=O)C(NC(=O)c1ccccc1)c1ccccc1 (stereo not drawn) | . | -9.39 | . | . | . | . | . | . | .
Cc1ccccc1NC(=O)CCN1CCCCCC1 | . | -6.1 | . | . | . | . | . | . | .
CCn1c(C(C)NS(=O)(=O)c2ccc(Cl)cc2)n[nH]c1=S (stereo not drawn) | . | -6.5 | . | . | . | . | . | . | .
Cc1ccc(/C=N/N2CCN(Cc3ccccc3)CC2)cc1 | . | . | . | . | . | / | / | / | /
CC1(C)Cc2c(sc(NC(=O)C(=O)N3CCCCC3)c2C(N)=O)CO1 | . | . | . | . | . | / | / | / | /
COc1ccc(-c2oc3ncnc(NCCCN4CCOCC4)c3c2-c2ccc(OC)cc2)cc1 | . | . | . | . | . | / | / | / | /
CC1CCN(C(=O)CSc2nc3[nH]ncc3c(=O)[nH]2)CC1 | . | -6.42 | . | . | . | . | . | . | .
CCOc1nc(Nc2ccc(OC)c(Cl)c2)nc(OCC)n1 | . | -4.8 | . | . | . | . | . | . | .
N=C1C(c2nc3ccccc3s2)=C(O)CN1Cc1ccco1 | . | . | . | . | . | / | / | / | /
c1coc(C2Nc3ccccc3-c3nc4ccccc4n32)c1 (stereo not drawn) | . | -6.3 | . | . | . | . | . | . | .
N=c1c(S(=O)(=O)c2ccc(Br)cc2)cc2c(=O)n3ccccc3nc2n1Cc1ccco1 | . | -4.56 | . | . | . | 82.2% | . | . | .

Screening data deposited in PubChem BioAssay by Johns Hopkins Ion Channel Center.
